≈ marks a conversion by molar mass, not a printed value.
Key:
[1] = tested on: M. tuberculosis H37Rv versus NIH 3T3; experiment: Selectivity index; parameters: species or system Mycobacterium tuberculosis; conditions: IC50 NIH 3T3 / MIC M. tuberculosis H37Rv
In short: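 SI = IC50/MIC. MIC against M. tuberculosis H37Rv came from broth microdilution microplate alamar blue assay (MABA), with compounds tested at 100-1.56 μg/ml. […] IC50 was derived by nonlinear regression of % inhibition against log10 concentration.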

Rhodospirillum rubrum = experiment: MIC, two-fold serial dilution; assay type: cell-based; conditions: 24 h, read-out: R. ruberum MIC× 10^−3
Vibrio cholerae = experiment: MIC, two-fold serial dilution; assay type: cell-based; conditions: 24 h, read-out: V. cholerae MIC× 10^−3
Candida albicans = experiment: MIC, two-fold serial dilution; assay type: cell-based; conditions: read-out: C. albicans MIC× 10^−3
In short: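 Fungal MIC determined by two-fold serial dilution, with clotrimazole as reference standard. Growth was scored visually after 72-96 h incubation. MIC was taken as the lowest concentration with no visible growth.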

Bacillus lentus = experiment: Zone of inhibition, disk diffusion; assay type: cell-based
[2] = tested on: M. tuberculosis H37Rv (MTB); experiment: Microplate alamar blue assay; assay type: cell-based, Mycobacterium tuberculosis; conditions: MABA, screened at 100-1.56 μg/ml; - indicates no inhibition
Coryne bacterium = experiment: Zone of inhibition, disk diffusion; assay type: cell-based
Escherichia coli = experiment: Zone of inhibition, disk diffusion; assay type: cell-based; conditions: E. coli, 100 μg/disk

O=C1NN=C(N=Cc2ccccc2O)C1=NNn1c(-c2ccccc2)nc2ccccc2c1=O [QSP2, 3-{2-[-3-[-[(2-hydroxyphenyl)methylidene]amino]-5-oxo-4,5-dihydro-1H-pyrazol-4-ylidene]hydrazin-1-yl}-2-phenyl-3,4-dihydroquinazolin-4-one]
Selective Index (SI) (SI=IC50/MIC) [1]: 16.32

O=C1NN=C(N=Cc2ccc(O)c(O)c2)C1=NNn1c(-c2ccccc2)nc2ccccc2c1=O [QSP4, 3-{2-[-3-[-[(3,4-dihydroxyphenyl)methylidene]amino]-5-oxo-4,5-dihydro-1H-pyrazol-4-ylidene] hydrazin-1-yl}-2-phenyl-3,4-dihydroquinazolin-4-one]
MIC (Rhodospirillum rubrum): 26.7 µM (≈ 12.5 µg/mL) | MIC (Vibrio cholerae): 26.7 µM (≈ 12.5 µg/mL) | MIC (Candida albicans): 26.7 µM (≈ 12.5 µg/mL)

CC1=NN(CNC(=O)c2ccccc2)C(=O)C1=NNn1c(-c2ccccc2)nc2ccccc2c1=O [QP11, N-{[-3-methyl-5-oxo-4-[2-(4-oxo-2-phenyl-3,4-dihydroquinazolin-3-yl)hydrazin-1-ylidene]-4,5-dihydro-1H-pyrazol-1-yl]methyl}benzamide]
B. lentus % of I (Bacillus lentus): 95% | TB Activity MIC×10^-3 (MTB37RV) [2]: 06.49 ×10^-3 μM/ml

O=C(O)c1cn(C2CC2)c2cc(N3CCNCC3)c(F)cc2c1=O [CFN, ciprofloxacin]
TB Activity MIC×10^-3 (MTB37RV) [2]: 09.40 ×10^-3 μM/ml

CC1=NN(CNc2ccc(O)cc2)C(=O)C1=NNn1c(-c2ccccc2)nc2ccccc2c1=O [QP3, 3-{2-[-1-{[(4-hydroxyphenyl)amino]methyl}-3-methyl-5-oxo-4,5-dihydro-1H-pyrazol-4-ylidene] hydrazin-1-yl}-2-phenyl-3,4-dihydroquinazolin-4-one]
Selective Index (SI) (SI=IC50/MIC) [1]: 01.16

CC[C@@H](CO)NCCN[C@@H](CC)CO [Ethambutol, ethambutol]
TB Activity MIC×10^-3 (MTB37RV) [2]: 07.60 ×10^-3 μM/ml

O=C1NN=C(N=Cc2ccccc2)C1=NNn1c(-c2ccccc2)nc2ccccc2c1=O [QSP1, 3-{2-[-5-oxo-3-[-(phenylmethylidene)amino]-4,5-dihydro-1H-pyrazol-4-ylidene]hydrazin-1-yl}-2-phenyl-3,4-dihydroquinazolin-4-one]
Selective Index (SI) (SI=IC50/MIC) [1]: 10.92

O=C1NN=C(N=Cc2ccc(O)cc2O)C1=NNn1c(-c2ccccc2)nc2ccccc2c1=O [QSP3, 3-{2-[-3-[-[(2,4-dihydroxyphenyl)methylidene]amino]-5-oxo-4,5-dihydro-1H-pyrazol-4-ylidene] hydrazin-1-yl}-2-phenyl-3,4-dihydroquinazolin-4-one]
Selective Index (SI) (SI=IC50/MIC) [1]: 08.35

CC1=NN(CNc2ccc(C(=O)O)cc2)C(=O)C1=NNn1c(-c2ccccc2)nc2ccccc2c1=O [QP6, 4-({[-3-methyl-5-oxo-4-[2-(4-oxo-2-phenyl-3,4-dihydroquinazolin-3-yl)hydrazin-1-ylidene]-4,5-dihydro-1H-pyrazol-1-yl]methyl}amino)benzoic acid]
C. bacterium % of I (Coryne bacterium): 90% | antibacterial activity relative to standard drug ciprofloxacin (Escherichia coli): 1.5 times

CC1=NN(CNc2ccc(Cl)cc2)C(=O)C1=NNn1c(-c2ccccc2)nc2ccccc2c1=O [QP4, 3-{2-[-1-{[(4-chlorophenyl)amino]methyl}-3-methyl-5-oxo-4,5-dihydro-1H-pyrazol-4-ylidene] hydrazin-1-yl}-2-phenyl-3,4-dihydroquinazolin-4-one]
C. bacterium % of I (Coryne bacterium): 90%

CC(=O)NCN1N=C(C)C(=NNn2c(-c3ccccc3)nc3ccccc3c2=O)C1=O [QP9, N-{[-3-methyl-5-oxo-4-[2-(4-oxo-2-phenyl-3,4-dihydroquinazolin-3-yl)hydrazin-1-ylidene]-4,5-dihydro-1H-pyrazol-1-yl]methyl}acetamide]
B. lentus % of I (Bacillus lentus): 95% | Selective Index (SI) (SI=IC50/MIC) [1]: 18.16
